Mdm2 ligase inh: Mdm2 E3 ligase (human) inhibition. AID 1230. 0.11% of 210,000 active. Q00987. cell-based MDM2 ubiquitination luciferase reporter, 2 h; 0 = plate control, 100 = twice control, blank-subtracted. signal enhancement, % at 5 µM;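 active means signal enhancement of 30% or more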;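 further: luminescence tracks abundance of the self-degrading MDM2-luciferase fusion protein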
Target sequence (Q00987 whole entry, looked up, the tested form may be a part): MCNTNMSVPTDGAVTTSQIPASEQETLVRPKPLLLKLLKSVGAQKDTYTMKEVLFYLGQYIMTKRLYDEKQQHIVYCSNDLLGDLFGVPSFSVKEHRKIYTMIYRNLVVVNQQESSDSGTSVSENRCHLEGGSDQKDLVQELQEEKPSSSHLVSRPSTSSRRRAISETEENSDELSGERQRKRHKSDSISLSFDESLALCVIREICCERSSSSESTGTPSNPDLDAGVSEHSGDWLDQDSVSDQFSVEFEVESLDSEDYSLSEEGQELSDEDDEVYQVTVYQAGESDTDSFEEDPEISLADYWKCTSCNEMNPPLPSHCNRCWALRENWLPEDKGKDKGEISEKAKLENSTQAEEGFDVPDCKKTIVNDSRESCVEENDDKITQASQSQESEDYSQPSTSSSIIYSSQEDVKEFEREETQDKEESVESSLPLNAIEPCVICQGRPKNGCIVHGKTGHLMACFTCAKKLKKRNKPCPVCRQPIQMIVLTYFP
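test system = mammalian cells stably expressing self-ubiquitinating, self-degrading MDM2 E3–luciferase fusion | quantity = 2000 cells/well | incubation = cell settling 4 h, compound treatment 2 h, both 37 °C | signal = luminescence with SteadyLite reagent, 15 min at room temperature | evaluation = % enhancement relative to plate controls after blank subtraction | benchmarks = plate controls and plate blanks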
Dynein transport: blocks dynein driven cargo transport along microtubules; 3617.4 mouse cells, GR-EGFP nuclear translocation imaging; test concentration mostly 20 µM; stimulated with dexamethasone, 1 µM; stronger effect = lower value; z-score, hits read low; 0.47% of 220,000 active;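 active means plate z-score of nuclear minus cytoplasmic receptor signal below a set negative limit, without overly bright fluorescence or cell loss, cut at about -3.5 in these data, passing the limit was not always enough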;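 further: z-score of nuclear minus cytoplasmic ring GR-EGFP intensity difference per well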
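Buffer or medium: tet-free medium with charcoal-stripped serum / Also added: dexamethasone agonist, 1.0 µM final, for 30 min / Timing: induction 48 h, compound 1 h, agonist 30 min / Measured by: high-content fluorescence imaging after fixation / Read-out: nuclear-to-cytoplasmic GR-EGFP distribution per well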
TNF necrop inh: TNF-alpha cell death inhibition in Jurkat FADD-/- cells. Jurkat FADD-/- TNF necroptosis rescue, ATP luminescence, 24 h; 0 = TNF only, 100 = no-TNF cells. activation (protection from cell death), % at 10 µM. 0.068% of 220,000 active. AID 463075;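 active means activation, meaning protection from cell death, of at least 50% relative to plate controls; inactive means activation below 50%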;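 further: necroptosis triggered by 40 ng/mL TNF-alpha added together with compound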
Autophagy mod: alters autophagy in cells | MEF GFP-LC3 puncta imaging; test concentration mostly 10 µM | calls only at 10 µM (by protocol) | 0.98% of 190,000 active | AID 463193;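 active means percentage of spot-positive cells more than 3 SD above its plate mean, without a fluorescence outlier flag or 80% toxicity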;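 further: spot-positive cell cutoff set from DMSO-treated cells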
zVAD death inh: L929 zVAD cell death inhibition | L929 zVAD necroptosis rescue, ATP luminescence, 24 h; with zVAD 60 µM | viability rescue, % at 10 µM | 0.38% of 220,000 active;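 active means activation, scaled between plate controls, above about 75%, limit read from the data; inactive means activation under that limit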;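 further: 0% = zVAD with DMSO and 100% = DMSO alone without zVAD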
zVAD necrop conf: confirmed blocker of zVAD induced death in L929 cells; L929 zVAD-induced necroptosis rescue, ATP luminescence, 24 h; shares compounds with zVAD death inh; activation (protection from necroptosis), % at 10 µM; 16% of 760 active;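 active means mean protection from necroptosis of at least 50% over duplicate tests; inactive means mean protection below 50%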;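 further: 0% = cells with zVAD alone and 100% = vehicle cells without zVAD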
* marks the source's active call; other numbers are inactive results; i = inactive; nt = no result shown. Compounds with a hit are over-represented: about 1.8% of the library has one in this group of screens.

SMILES	Mdm2 ligase inh	Dynein transport	TNF necrop inh	Autophagy mod	zVAD death inh	zVAD necrop conf
Cc1ccccc1-n1nnnc1SCC(N)=O	7	2.2	-1	i	0	nt
COc1cc2c(cc1OC)CN(CC(=O)Nc1ccc(Cl)c(S(=O)(=O)N(C)C)c1)CC2	3	0.49	2	i	0	nt
CN1CCN(c2ccc(-c3ccnn3C(=O)Nc3cccc(C(F)(F)F)c3)cc2)CC1	-18	-0.26	6	i	84*	51*
COc1cc(NC(=O)c2cccnc2)ccc1-c1cc2ccccc2oc1=O	3	-0.73	2	i	5	nt
Cc1cc(C(=O)N/N=C/C=C/c2cccc([N+](=O)[O-])c2)n[nH]1	-7	-0.85	19	i	87*	1
CCOc1ccccc1NC(=O)CSc1nnnn1-c1ccc(C(=O)OC)cc1	-1	0.62	-3	i	77*	0
CCC(=O)Nc1cccc(C(=O)Nc2nccs2)c1	-12	0.16	9	i	86*	20
CN(C)c1ccc(/C=N/NC(N)=S)cc1[N+](=O)[O-]	-8	-0.32	0	i	-1	nt
C(=C\c1ccco1)/C1=NN(c2ccccc2)C(c2ccco2)C1 (stereo unspecified)	-11	-0.22	0	i	2	nt
CNS(=O)(=O)c1ccc2nc(NC(=O)/C=C/c3ccco3)sc2c1	-10	-0.033	0	i	76*	2
CCCC(=O)Nc1cccc(C(=O)Nc2nccs2)c1	-17	2.6	13	i	98*	35
COc1ccc(NC(=O)Nc2ccc(Br)cn2)cc1OC	-1	-1.1	19	i	77*	39
Nc1nonc1-n1nnc(C(=O)N/N=C/c2ccc(Br)cc2)c1CSC1=NCCS1	-3	1.1	-7	i	78*	2
Nc1nc(CSc2n[nH]c(-c3ccccc3)n2)nc(Nc2ccccc2)n1	-1	1.1	-7	i	0	nt
Cc1cc(=O)[nH]c(SCC(=O)NC2CCCc3ccccc32)n1 (stereo unspecified)	-4	-0.15	-1	nt	0	nt
COc1ccc(OC)c(N=C(N)N=C(N)N)c1	nt	-0.067	0	i	1	nt
CCCNC(=O)c1ccc2c(c1)ncn2-c1cc(C)cc(C)c1	-8	1	5	i	76*	2
O=C(Nc1nnc(-c2ccncc2)s1)Nc1ccccc1F	-12	-0.44	4	i	78*	4
NS(=O)(=O)c1ccc(O)c(NC(=O)c2ccc([N+](=O)[O-])cc2)c1	-17	-0.26	-1	i	1	nt
COc1nc(OC)nc(Oc2ccc(Cl)cc2[N+](=O)[O-])n1	-2	0.66	-1	i	-1	nt
Cc1ccc(NC(=O)c2cc(-c3ccc(C)o3)nc3ccccc23)cc1	-7	-0.87	1	i	0	nt
CCCC(=O)n1nc(-c2cccnc2)nc1NCc1cccs1	5	-0.54	2	i	77*	1
COc1ccc(-c2oc3ncnc(NCCCN4CCOCC4)c3c2-c2ccc(OC)cc2)cc1	-4	0.35	-6	i	77*	0
O=c1oc(-c2cccs2)nc2sc3c(c12)CCCC3	-19	-0.076	0	i	-1	nt
COc1ccc(NC(=O)c2ccc(-n3c(C)ccc3C)cc2)c(OC)c1	-23	1	-1	i	0	nt
SMILES	Mdm2 ligase inh	Dynein transport	TNF necrop inh	Autophagy mod	zVAD death inh	zVAD necrop conf
COc1cc(-c2nc(C)c(C(C)=O)n2O)ccc1OCC(=O)Nc1ccc(Cl)cc1	-9	-0.25	1	i	14	nt
CC(=O)c1cnc2cc(-c3ccccc3)nn2c1C	-32	-0.36	-1	i	82*	2
Cc1ccc(Cn2nnc3c(=O)[nH]c(C4CCN(S(=O)(=O)c5ccccc5)CC4)nc32)cc1	-16	-0.49	-1	i	3	nt
COc1ccc(CC(=O)Nc2ccc(-c3cn4cccc(C)c4n3)cc2)cc1OC	-5	-0.085	-2	i	-1	nt
CC1CCCN(Cc2c(O)ccc3c(=O)c(-c4nc5ccccc5s4)c(N)oc23)C1 (stereo unspecified)	-13	0.043	-4	i	78*	38
COc1ccc(NC(=O)c2cc3cccc(OC)c3oc2=Nc2ccc(C(=O)O)cc2)cc1OC	-8	1.6	-6	i	82*	11
CC(C)C(=O)Nc1cccc(C(=O)Nc2nccs2)c1	6	-0.65	-2	i	77*	13
